From ChEMBL document CHEMBL3616459, “Antimicrobial peptides with potential for biofilm eradication: synthesis and structure activity relationship studies of battacin peptides” (J Med Chem, 2015)
Values after ≈ are worked out from the molar mass of the structure shown. Positions of bridges follow the written chain, without caps; N, C: chain ends. Non-standard residues stand in square brackets, D forms with d. Residues, ends and D or L forms follow the SMILES beside them. *: point of attachment. Myristoyl = CCCCCCCCCCCCCC(=O)*; X1 = CC(C)=CCC/C(C)=C/C(=O)*; dDab = NCC[C@@H](N)C(=O)O; X2 = CCC(C)CCC(O)CC(=O)*; Dab = NCC[C@H](N)C(=O)O

Tests used:
Pseudomonas aeruginosa = assay: Antimicrobial activity against Pseudomonas aeruginosa after 24 hrs by spectrophotometry; format: functional
Staphylococcus aureus = assay: Antimicrobial activity against Staphylococcus aureus after 24 hrs by spectrophotometry; format: functional
How it was run: (§1)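 Broth microdilution in Luria broth. Overnight culture from a single colony, grown at 28 °C (Ea1501, Psa) or 37 °C (E. coli, S. aureus), adjusted to OD600 0.6. Peptide dissolved in LB with 0.5% acetic acid as a dilution series; 50 μL peptide plus 50 μL culture per well, triplicates.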

Escherichia coli = assay: Antimicrobial activity against Escherichia coli after 24 hrs by spectrophotometry; format: functional; how it was run: as §1
[1] = Antimicrobial activity against Pseudomonas syringae pv. actinidiae 16027 after 24 hrs by spectrophotometry; format: functional; conditions: Pseudomonas syringae, 16027, 24 h; how it was run: as §1
Erwinia amylovora [2] = assay: Antimicrobial activity against streptomycin-resistant Erwinia amylovora after 24 hrs by spectrophotometry; format: functional
How it was run: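 Broth microdilution in Luria broth; overnight culture grown at 28 °C, adjusted to OD600 0.6, mixed 1:1 with a dilution series of peptide prepared in LB containing 0.5% acetic acid. Three replicates per concentration.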

Erwinia amylovora [3] = assay: Antimicrobial activity against Erwinia amylovora 1501 after 24 hrs by spectrophotometry; format: functional; conditions: Erwinia amylovora, 1501, 24 h; how it was run: as §1
[4] = Hemolytic activity in mouse erythrocytes at 100 uM after 1 hr by spectrophotometry; format: ADME, cell-based, Erythrocyte; conditions: read-out: Activity
How it was run: (§2)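 100 μL peptide (1 μM–1 mM in Tris buffer) plus 100 μL cells, incubated 1 h at 37 °C, triplicates. After centrifugation, supernatant A540 read. Percent hemolysis calculated relative to buffer (0%) and 0.1% Triton X-100 (100%) controls.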

[5] = Hemolytic activity in mouse erythrocytes at 100 uM to 1 mM after 1 hr by spectrophotometry; format: ADME, cell-based, Erythrocyte; conditions: read-out: Activity; how it was run: as §2

Row | Molecule | MIC (Pseudomonas aeruginosa) [µM] | MIC (Staphylococcus aureus) [µM] | MIC (Escherichia coli) [µM] | MIC [1] [µM] | MIC (Erwinia amylovora [2]) [µM] | MIC (Erwinia amylovora [3]) [µM] | hemolysis at 1 h, 100 µM [4] [%] | hemolysis at 1 h, 100 µM [5] [%]
1 | CCC(C)CCC(=O)N[C@H](CCN)C(=O)N[C@@H](CCN)C(=O)N[C@@H](CCN)C(=O)N[C@@H](CC(C)C)C(=O)N[C@H](Cc1ccccc1)C(=O)N[C@@H](CCN)C(=O)N[C@@H](CCN)C(=O)N[C@@H](C)C(=O)O (some centres undefined) | 5 (≈ 4.81 µg/mL) | 5 (≈ 4.81 µg/mL) | 15 (≈ 14.4 µg/mL) | 10 (≈ 9.62 µg/mL) |  |  |  | 
2 | CC(C)=CCC/C(C)=C/C(=O)N[C@H](CCN)C(=O)N[C@H]1CCNC(=O)[C@H](CC(C)C)NC(=O)[C@H](CCN)NC(=O)[C@H](CCN)NC(=O)[C@@H](Cc2ccccc2)NC(=O)[C@H](CC(C)C)NC(=O)[C@H](CCN)NC1=O | 10 (≈ 10.2 µg/mL) | 98 (≈ 100 µg/mL) | 98 (≈ 100 µg/mL) | 49 (≈ 50.2 µg/mL) | 488 (≈ 500 µg/mL) | 98 (≈ 100 µg/mL) |  | 
3 | GENTAMICIN | < 1 | 2.5 |  |  |  |  |  | 
4 | CCC(C)CCC(=O)N[C@H](CCN)C(=O)N[C@@H](C)C(=O)N[C@@H](CCN)C(=O)N[C@@H](CC(C)C)C(=O)N[C@H](Cc1ccccc1)C(=O)N[C@@H](CCN)C(=O)N[C@@H](CCN)C(=O)N[C@@H](CC(C)C)C(=O)O (some centres undefined) | 2.5 (≈ 2.44 µg/mL) | 2.5 (≈ 2.44 µg/mL) | 25 (≈ 24.4 µg/mL) | 2.5 (≈ 2.44 µg/mL) |  |  |  | 
5 | CCCCCCCCCCCCCC(=O)N[C@H](CCCCN)C(=O)N[C@H]1CCCCNC(=O)[C@H](CC(C)C)NC(=O)[C@H](CCCCN)NC(=O)[C@H](CCCCN)NC(=O)[C@@H](Cc2ccccc2)NC(=O)[C@H](CC(C)C)NC(=O)[C@H](CCCCN)NC1=O | 409 (≈ 501 µg/mL) | 81 (≈ 99.2 µg/mL) | 81 (≈ 99.2 µg/mL) | 12 (≈ 14.7 µg/mL) | 20 (≈ 24.5 µg/mL) | 81 (≈ 99.2 µg/mL) |  | 
6 | CC(C)C[C@@H]1NC(=O)[C@H](CCN)NC(=O)[C@H](CCN)NC(=O)[C@@H](Cc2ccccc2)NC(=O)[C@H](CC(C)C)NC(=O)[C@H](CCN)NC(=O)[C@@H](NC(=O)[C@@H](CCN)NC(=O)OCC2c3ccccc3-c3ccccc32)CCNC1=O | 2 (≈ 2.19 µg/mL) | 2 (≈ 2.19 µg/mL) | 19 (≈ 20.8 µg/mL) | 19 (≈ 20.8 µg/mL) | 32 (≈ 35.1 µg/mL) | 19 (≈ 20.8 µg/mL) | 41 | 
7 | CCCCCCCCCCCCCC(=O)N[C@H](CCN)C(=O)N[C@H]1CCNC(=O)[C@H](CC(C)C)NC(=O)[C@H](CCN)NC(=O)[C@H](CCN)NC(=O)[C@@H](Cc2ccccc2)NC(=O)[C@H](CC(C)C)NC(=O)[C@H](CCN)NC1=O | 92 (≈ 99.8 µg/mL) | 92 (≈ 99.8 µg/mL) | 92 (≈ 99.8 µg/mL) | 46 (≈ 49.9 µg/mL) | 23 (≈ 24.9 µg/mL) | 92 (≈ 99.8 µg/mL) |  | 
8 | CN[C@@H]1[C@H](O[C@H]2[C@H](O[C@H]3[C@H](O)[C@@H](O)[C@H](N=C(N)N)[C@@H](O)[C@@H]3N=C(N)N)O[C@@H](C)[C@]2(O)C=O)O[C@@H](CO)[C@H](O)[C@H]1O [STREPTOMYCIN] |  |  | 1 (≈ 0.582 µg/mL) | 1 (≈ 0.582 µg/mL) | 500 (≈ 291 µg/mL) | 1 (≈ 0.582 µg/mL) |  | 
9 | CC(C)=CCC/C(C)=C/C(=O)N[C@H](CCN)C(=O)N[C@@H](CCN)C(=O)N[C@@H](CCN)C(=O)N[C@@H](CC(C)C)C(=O)N[C@H](Cc1ccccc1)C(=O)N[C@@H](CCN)C(=O)N[C@@H](CCN)C(=O)N[C@@H](CC(C)C)C(N)=O (X1-[dDab][Dab][Dab]L[dF][Dab][Dab]L-NH2) | 48 (≈ 50 µg/mL) | 48 (≈ 50 µg/mL) | 24 (≈ 25 µg/mL) | 14 (≈ 14.6 µg/mL) | 48 (≈ 50 µg/mL) | 24 (≈ 25 µg/mL) |  | 
10 | CCCCCCCCCCCCCC(=O)N[C@H](CCCCN)C(=O)N[C@@H](CCCCN)C(=O)N[C@@H](CCCCN)C(=O)N[C@@H](CC(C)C)C(=O)N[C@H](Cc1ccccc1)C(=O)N[C@@H](CCCCN)C(=O)N[C@@H](CCCCN)C(=O)N[C@@H](CC(C)C)C(N)=O (Myristoyl-[dK]KKL[dF]KKL-NH2) | 12 (≈ 14.9 µg/mL) | 1 (≈ 1.24 µg/mL) | 12 (≈ 14.9 µg/mL) | 12 (≈ 14.9 µg/mL) | 12 (≈ 14.9 µg/mL) | 12 (≈ 14.9 µg/mL) |  | 
11 | CCC(C)CCC(O)CC(=O)N[C@H](CCN)C(=O)N[C@H]1CCNC(=O)[C@H](CC(C)C)NC(=O)[C@H](CCN)NC(=O)[C@H](CCN)NC(=O)[C@@H](Cc2ccccc2)NC(=O)[C@H](CC(C)C)NC(=O)[C@H](CCN)NC1=O (some centres undefined) (X2-[dDab][Dab][Dab]L[dF][Dab][Dab]L; lactam 2-C) | 5 (≈ 5.15 µg/mL) | > 50 | 10 (≈ 10.3 µg/mL) | 5 (≈ 5.15 µg/mL) | 24 (≈ 24.7 µg/mL) | 24 (≈ 24.7 µg/mL) |  | 
12 | CCC(C)CCC(=O)N[C@H](CCN)C(=O)N[C@@H](CCN)C(=O)N[C@@H](CCN)C(=O)N[C@@H](CC(C)C)C(=O)N[C@@H](C)C(=O)N[C@@H](CCN)C(=O)N[C@@H](CCN)C(=O)N[C@@H](CC(C)C)C(=O)O (some centres undefined) | > 1000 | 25 (≈ 23.2 µg/mL) | 25 (≈ 23.2 µg/mL) | > 1000 |  |  |  | 
13 | CCC(C)CCC(=O)N[C@H](CCN)C(=O)N[C@@H](CCN)C(=O)N[C@@H](C)C(=O)N[C@@H](CC(C)C)C(=O)N[C@H](Cc1ccccc1)C(=O)N[C@@H](CCN)C(=O)N[C@@H](CCN)C(=O)N[C@@H](CC(C)C)C(=O)O (some centres undefined) | 10 (≈ 9.75 µg/mL) | 25 (≈ 24.4 µg/mL) | 25 (≈ 24.4 µg/mL) | 25 (≈ 24.4 µg/mL) |  |  |  | 
14 | CC(C)CCCC(=O)N[C@H](CCN)C(=O)N[C@@H](CCN)C(=O)N[C@@H](CC(C)C)C(=O)N[C@H](Cc1ccccc1)C(=O)N[C@@H](CCN)C(N)=O | 1 (≈ 0.69 µg/mL) | 2.5 (≈ 1.72 µg/mL) | 10 (≈ 6.9 µg/mL) | 1 (≈ 0.69 µg/mL) |  |  |  | 1.14
15 | CCC(C)CCC(=O)N[C@H](CCN)C(=O)N[C@@H](CCN)C(=O)N[C@@H](CCN)C(=O)N[C@@H](CC(C)C)C(=O)N[C@H](Cc1ccccc1)C(=O)N[C@@H](C)C(=O)N[C@@H](CCN)C(=O)N[C@@H](CC(C)C)C(=O)O (some centres undefined) | 50 (≈ 48.8 µg/mL) | 500 (≈ 488 µg/mL) | 100 (≈ 97.5 µg/mL) | 100 (≈ 97.5 µg/mL) |  |  |  | 
16 | CCC(C)CCC(=O)N[C@H](CCN)C(=O)N[C@@H](CCN)C(=O)N[C@@H](CCN)C(=O)N[C@@H](C)C(=O)N[C@H](Cc1ccccc1)C(=O)N[C@@H](CCN)C(=O)N[C@@H](CCN)C(=O)N[C@@H](CC(C)C)C(=O)O (some centres undefined) | > 1000 | > 1000 | 500 (≈ 481 µg/mL) | > 1000 |  |  |  | 
17 | CC(C)C[C@H](NC(=O)[C@H](CCN)NC(=O)[C@H](CCN)NC(=O)[C@@H](Cc1ccccc1)NC(=O)[C@H](CC(C)C)NC(=O)[C@H](CCN)NC(=O)[C@H](CCN)NC(=O)[C@H](N)CCN)C(N)=O (H-[dDab][Dab][Dab]L[dF][Dab][Dab]L-NH2) | 2.5 (≈ 2.23 µg/mL) | > 1000 | 100 (≈ 89.1 µg/mL) | 5 (≈ 4.46 µg/mL) |  |  |  | 
18 | CCCCCCCCCCCCCC(=O)N[C@H](CCN)C(=O)N[C@@H](CCN)C(=O)N[C@@H](CCN)C(=O)N[C@@H](CC(C)C)C(=O)N[C@H](Cc1ccccc1)C(=O)N[C@@H](CCN)C(=O)N[C@@H](CCN)C(=O)N[C@@H](CC(C)C)C(N)=O (Myristoyl-[dDab][Dab][Dab]L[dF][Dab][Dab]L-NH2) | 14 (≈ 15.4 µg/mL) | 5 (≈ 5.51 µg/mL) | 5 (≈ 5.51 µg/mL) | 14 (≈ 15.4 µg/mL) | 14 (≈ 15.4 µg/mL) | 9 (≈ 9.91 µg/mL) |  | 76.9
19 | CCC(C)CCC(=O)N[C@H](CCN)C(=O)N[C@@H](CCN)C(=O)N[C@@H](CCN)C(=O)N[C@@H](CC(C)C)C(=O)N[C@H](Cc1ccccc1)C(=O)N[C@@H](CCN)C(=O)N[C@@H](C)C(=O)N[C@@H](CC(C)C)C(=O)O (some centres undefined) | 5 (≈ 4.88 µg/mL) | 5 (≈ 4.88 µg/mL) | 5 (≈ 4.88 µg/mL) | 2.5 (≈ 2.44 µg/mL) |  |  |  | 
20 | CCC(C)CCC(=O)N[C@@H](C)C(=O)N[C@@H](CCN)C(=O)N[C@@H](CCN)C(=O)N[C@@H](CC(C)C)C(=O)N[C@H](Cc1ccccc1)C(=O)N[C@@H](CCN)C(=O)N[C@@H](CCN)C(=O)N[C@@H](CC(C)C)C(=O)O (some centres undefined) | 25 (≈ 24.4 µg/mL) | > 1000 | 500 (≈ 488 µg/mL) | 100 (≈ 97.5 µg/mL) |  |  |  | 
21 | CCC(C)CCC(=O)N[C@H](CCN)C(=O)N[C@H]1CCNC(=O)[C@H](CC(C)C)NC(=O)[C@H](CCN)NC(=O)[C@H](CCN)NC(=O)[C@@H](Cc2ccccc2)NC(=O)[C@H](CC(C)C)NC(=O)[C@H](CCN)NC1=O (some centres undefined) | 2.5 (≈ 2.47 µg/mL) | 101 (≈ 99.6 µg/mL) | 15 (≈ 14.8 µg/mL) | 5 (≈ 4.93 µg/mL) | 25 (≈ 24.7 µg/mL) | 15 (≈ 14.8 µg/mL) |  | 2.02
